This note sets out measurements from ChEMBL document CHEMBL3244284, “(2-Carboxy-1,4-dihydro-4-oxoquinolyl)oxamic acids and (2-carboxy-1,4-dihydro-4-oxobenzo[h]quinolyl)oxamic acids as antiallergy agents” (1977).

For assay [1], the species on record is Rattus norvegicus. In words: Ratio of disodium cromoglycate ID50 to compound ID50 for antiallergic activity in Sprague-Dawley rat by passive cutaneous anaphylaxis (PCA) reaction. It is filed as functional.
Assay [2] is filed under the species Rattus norvegicus. In words: Antiallergic activity in Sprague-Dawley rat assessed as inhibition of egg albumin/ Hemophilus pertussis antibody-induced passive cutaneous anaphylaxis (PCA) reaction. The class given is functional. To be noted: read-out: ID50 (the source's name). In outline:
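Rats immunized ip with 0.5 mg egg albumin plus 0.5 cm3 heat-killed H. pertussis vaccine; serum collected at 18-20 days. Five 0.1-ml serum dilutions given intradermally on shaved back of 200-g rats. At 72 h, iv challenge with 4 mg EA plus 0.5% Evans blue; compound in THAM solution iv at challenge. Inhibition of spot count versus untreated; ID50 from 3-4 doses, six rats each.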

With `O=C(O)C(=O)Nc1cccc2c1ccc1c(=O)cc(C(=O)O)[nH]c12`, the Ratio in the assay listed under Rattus norvegicus [1] stood at 25. In addition, in the assay filed under Rattus norvegicus [2], the ED50 is 0.1 mg/kg.
With `Cc1ccc(NC(=O)C(=O)O)c2c(=O)cc(C(=O)O)[nH]c12`, the ED50 in the assay listed under Rattus norvegicus [2] came out at 0.4 mg/kg.
`O=C(O)C(=O)Nc1ccc(Cl)c2[nH]c(C(=O)O)cc(=O)c12`: the ED50 in the assay listed under Rattus norvegicus [2] stood at 0.3 mg/kg.
Consider `COc1ccc(NC(=O)C(=O)O)c2c(=O)cc(C(=O)O)[nH]c12`, for which, in the assay listed under Rattus norvegicus [2], the ED50 was 0.7 mg/kg.
As for `O=C(O)C(=O)Nc1ccc2[nH]c(C(=O)O)cc(=O)c2c1`, the ED50 in the assay filed under Rattus norvegicus [2] was found to be 7 mg/kg.
For the compound `Cc1cc(NC(=O)C(=O)O)cc2c(=O)cc(C(=O)O)[nH]c12`, in the assay filed under Rattus norvegicus [1], the Ratio amounted to 25. For the same compound, the ED50 in the assay filed under Rattus norvegicus [2] was found to be 0.1 mg/kg.
The corresponding values for `Cc1c(NC(=O)C(=O)O)ccc2c(=O)cc(C(=O)O)[nH]c12` are 25 and 0.1 mg/kg.
Regarding `O=C(O)C(=O)Nc1cc2c(=O)cc(C(=O)O)[nH]c2c2ccccc12`, the ED50 in the assay listed under Rattus norvegicus [2] was 0.5 mg/kg.
As for `O=C([O-])c1cc(=O)c2c(OCC(O)COc3cccc4oc(C(=O)[O-])cc(=O)c34)cccc2o1.[Na+].[Na+]` [CROMOLYN SODIUM], the ED50 in the assay listed under Rattus norvegicus [2] was 2.5 mg/kg.
